Bioassay records (PubChem)
Shown are actives, neighbours in structure and some others; about 4.2% of the full set was active somewhere.
Mot1-301 SUMO = inhibitors of SUMOylation pathway: yeast Mot1-301 growth rescue | 320,000 tested, 1% active | S. cerevisiae Mot1-301 growth rescue, ATP luminescence, 38.5C; percent above DMSO median, 100 means doubled | AID 2716 | growth rescue, % at 18.8 µM;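 active = every valid replicate shows activation above 250% relative to neutral control wells; inactive = the rest, any valid replicate at or below 250%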;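 note: OY570 slx delta 5 strain wells were the positive control but not used for scaling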
KCNQ1 pot = potentiates or activates the human KCNQ1 potassium channel | P51787 | CHO-K1 KCNQ1, thallium flux FluxOR fluorescence; hits give high values | B-score at 10 µM | 310,000 tested, 0.35% active | AID 2648;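 active = fluorescence ratio B-score, a plate-corrected score, at least three library SD, with initial intensity B-score within 5 SD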
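Assay system: CHO-K1 cells stably expressing KCNQ1. Medium: assay buffer for compound exposure, DMSO matched across wells. Timing: 37 °C overnight plating, 90-min dark dye load, 20-min compound pretreatment. Signal: kinetic FluxOR fluorescence, 10 s baseline plus 110 s post-stimulus.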
AI-2 QS modul = Vibrio harveyi AI-2 quorum sensing modulation. activity change, % at 7.5 µM. 300,000 tested, 0.4% active. Vibrio harveyi JMH597 AI-2 luminescence/OD600 ratio, 9 h; hits give low values; strain lacks LuxN and CqsS sensors; 0 = neutral-control median. AID 2094; in the data active = activity change below about -75%, passing the limit was not always enough;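 note: luminescence divided by OD600 gain over 9 h not by final OD600 alone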
KCNQ1 block = blocks the human KCNQ1 potassium channel. CHO-K1 KCNQ1, FluxOR thallium flux fluorescence; hits give high values. B-score at 10 µM. 310,000 tested, 1.3% active;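 active = compounds whose thallium flux B-score, printed positive for inhibition, exceeds three library SD while starting fluorescence stays within three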;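 note: channel opened by potassium depolarization with thallium stimulus after 20 min compound exposure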
Cl transport mod = modulates chloride dependent transport by human KCC2; 190,000 tested, 2.2% active; KCC2 cells, thallium flux FluoZin-2 fluorescence; B-score of Tl+ flux slope (higher = more flux/activation; lower = inhibition) at 10 µM;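 active = thallium flux slope and its plate-corrected score both differing from the plate sample mean at a set confidence after two filtering rounds, in either direction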;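 note: slope of fluorescence scaled to starting intensity during 10 to 20 s after thallium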
Target sequence (Q9H2X9 whole entry, looked up): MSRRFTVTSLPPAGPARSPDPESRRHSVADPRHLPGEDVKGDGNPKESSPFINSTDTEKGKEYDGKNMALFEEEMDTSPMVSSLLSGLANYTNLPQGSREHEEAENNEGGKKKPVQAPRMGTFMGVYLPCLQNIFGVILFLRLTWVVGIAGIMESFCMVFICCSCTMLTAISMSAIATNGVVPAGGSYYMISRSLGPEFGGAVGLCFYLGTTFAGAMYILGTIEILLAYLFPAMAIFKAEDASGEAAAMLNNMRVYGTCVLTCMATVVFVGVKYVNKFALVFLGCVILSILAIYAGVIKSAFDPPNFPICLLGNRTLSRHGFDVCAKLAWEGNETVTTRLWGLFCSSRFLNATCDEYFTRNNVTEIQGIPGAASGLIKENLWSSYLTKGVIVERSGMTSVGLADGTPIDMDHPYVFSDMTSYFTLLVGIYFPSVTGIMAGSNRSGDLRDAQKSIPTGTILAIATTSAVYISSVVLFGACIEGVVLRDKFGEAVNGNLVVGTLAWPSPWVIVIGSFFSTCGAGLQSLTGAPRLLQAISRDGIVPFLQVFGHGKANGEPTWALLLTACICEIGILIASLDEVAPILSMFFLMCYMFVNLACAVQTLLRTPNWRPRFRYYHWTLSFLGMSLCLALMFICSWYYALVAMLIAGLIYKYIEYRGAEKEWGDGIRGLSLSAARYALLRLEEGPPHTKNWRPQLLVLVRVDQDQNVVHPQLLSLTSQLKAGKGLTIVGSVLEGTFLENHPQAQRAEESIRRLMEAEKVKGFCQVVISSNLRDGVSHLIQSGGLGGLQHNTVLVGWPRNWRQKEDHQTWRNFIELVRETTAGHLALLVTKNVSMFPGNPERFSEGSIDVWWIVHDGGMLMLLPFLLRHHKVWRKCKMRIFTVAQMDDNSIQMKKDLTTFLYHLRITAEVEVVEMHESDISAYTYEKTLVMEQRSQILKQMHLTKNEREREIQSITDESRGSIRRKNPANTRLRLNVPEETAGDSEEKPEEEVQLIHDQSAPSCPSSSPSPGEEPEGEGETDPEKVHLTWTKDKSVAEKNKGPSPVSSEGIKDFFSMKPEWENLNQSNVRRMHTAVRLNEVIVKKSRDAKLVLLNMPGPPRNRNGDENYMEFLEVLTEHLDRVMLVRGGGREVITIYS
hERG rescue = shields human hERG channel from block by proarrhythmic agents; activation (rescue from dofetilide block), less the hit threshold, % at 10 µM; CHO-hERG, FluxOR thallium flux, dofetilide IC70 present; AID 1511; Q12809; 310,000 tested, 0.51% active;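 active = activation above the mean of controls blocked by dofetilide plus 5 SD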;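 note: thallium influx through hERG after potassium depolarization seen as dye fluorescence rise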
Yeast Mot1 SUMO = yeast SUMO pathway inhibition in dose response; shares compounds with Mot1-301 SUMO; S. cerevisiae Mot1-301 galactose growth, ATP luminescence, 24 h; -100 = growth of slx-deleted rescue strain; growth activity, percent, % at 42 µM; 2,300 tested, under 10 active;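 active = Signal drops as the depositor expects, and the fitted half-maximal dose is no more than ten times the top valid tested dose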;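 note: more negative values mean stronger growth rescue toward the control strain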
* = called active by the depositor; [ ] = dose if it differs, or a comment.

For CCOC(=O)c1ccc(NC(=O)NCc2ccncc2)cc1 the results were Mot1-301 SUMO 507*, KCNQ1 pot inactive, AI-2 QS modul 49, KCNQ1 block inactive, Cl transport mod 1.2, hERG rescue -8 and Yeast Mot1 SUMO -1.
Screening COCCNC(=O)C(=O)N/N=C(\C)CC(=O)Nc1cccc(C(F)(F)F)c1 returned Mot1-301 SUMO 445*, KCNQ1 pot inactive, AI-2 QS modul -6, KCNQ1 block inactive, Cl transport mod -0.054, hERG rescue -9 and Yeast Mot1 SUMO 0.
`Cc1ccc(/C=N/N2C(=S)SC(C)(C)C2N(O)C(=O)Nc2ccc([N+](=O)[O-])cc2)cc1` (stereo not given) gave Mot1-301 SUMO -4, KCNQ1 pot inactive, AI-2 QS modul -1, KCNQ1 block inactive, Cl transport mod -0.013 and hERG rescue -9.
Screening Cc1ccc2nc(NC(=O)C3CCN(S(=O)(=O)c4cccnc4)CC3)sc2c1 returned Mot1-301 SUMO 775*, KCNQ1 pot inactive, AI-2 QS modul -53, KCNQ1 block inactive, Cl transport mod -2.8, hERG rescue -5 and Yeast Mot1 SUMO 0.
For NC(=O)NC(=O)CSc1nnc(-c2ccco2)n1Cc1ccccc1 the results were KCNQ1 pot inactive, AI-2 QS modul 38, KCNQ1 block inactive, Cl transport mod -0.79 and hERG rescue -1.
`CC(C)(C)N1C(=O)c2ccc(C(=O)Nc3cc(C(=O)O)cc(C(=O)O)c3)cc2C1=O` gave Mot1-301 SUMO 169, KCNQ1 pot inactive, AI-2 QS modul 11, KCNQ1 block inactive and hERG rescue -9.
Screening CCOCCCN1C(=O)CN(C2CCCCC2)C(=O)C1c1ccc(OC)c(OC)c1 (stereo not given) returned Mot1-301 SUMO -11, KCNQ1 pot inactive, AI-2 QS modul 26, KCNQ1 block inactive and hERG rescue -10.
COc1ccc2c(c1)[C@H]1[C@H](CO2)[C@H](c2ccccc2)[C@]2(C)C(=O)Nc3ccc(C)cc3C(=O)N12 was read as Mot1-301 SUMO 598* and Yeast Mot1 SUMO -1.
`CCc1ccc2c(c1)C(c1ccc([N+](=O)[O-])cc1)=NNC(c1ccc(C)cc1)=N2` gave Mot1-301 SUMO 407*, KCNQ1 pot inactive, AI-2 QS modul 17, KCNQ1 block inactive, Cl transport mod -0.13, hERG rescue -4 and Yeast Mot1 SUMO 0.
`CN1CCc2c(sc(NC(=O)c3cc(Cl)sc3Cl)c2C(N)=O)C1` gave Mot1-301 SUMO 214, KCNQ1 pot inactive, AI-2 QS modul 31, KCNQ1 block inactive and hERG rescue -16.
For CCc1ccccc1NC(=O)NC1CCCCCCC1 the results were Mot1-301 SUMO 70, KCNQ1 pot inactive, AI-2 QS modul 11, KCNQ1 block inactive and hERG rescue -11.
`COC(=O)c1[nH]c2cc(C)ccc2c1NC(=O)CN1CCN(c2ccccc2OC)CC1` gave Mot1-301 SUMO 492*, KCNQ1 pot inactive, AI-2 QS modul 21, KCNQ1 block inactive, Cl transport mod -0.59, hERG rescue -12 and Yeast Mot1 SUMO 0[21 µM].
`C=CCSc1nnc(NC(=O)c2cccc(S(=O)(=O)N3CCOCC3)c2)s1` gave Mot1-301 SUMO -4, KCNQ1 pot inactive, AI-2 QS modul 1, KCNQ1 block inactive and hERG rescue -10.
CNc1csc(C)c(C)c1=O was read as Mot1-301 SUMO 448*, KCNQ1 pot inactive, AI-2 QS modul 15, KCNQ1 block inactive, hERG rescue -6 and Yeast Mot1 SUMO 0.
Screening COc1ccc2cc(C(=O)Nc3ccc(Cl)cc3)sc(=O)c2c1OC returned Mot1-301 SUMO 752*, KCNQ1 pot inactive, AI-2 QS modul 20, KCNQ1 block inactive, Cl transport mod 0.86, hERG rescue -9 and Yeast Mot1 SUMO 0.
`Cc1nc2ccccc2c(=O)n1CC(=O)N1CCOCC1` gave Mot1-301 SUMO 687*, KCNQ1 pot inactive, AI-2 QS modul 7, KCNQ1 block inactive, Cl transport mod 0.78, hERG rescue -6 and Yeast Mot1 SUMO 1.
Screening CC1CCCN(c2nc3nonc3nc2N2CCCC(C)C2)C1 (stereo not given) returned Mot1-301 SUMO 1, KCNQ1 pot inactive, AI-2 QS modul 16, KCNQ1 block inactive, Cl transport mod -1.2 and hERG rescue -9.
For O=C(CN(Cc1cccs1)C(=O)CNS(=O)(=O)c1ccccc1)NC1CCCC1 the results were Mot1-301 SUMO 934, KCNQ1 pot inactive, AI-2 QS modul 14, KCNQ1 block inactive, Cl transport mod 0.43 and hERG rescue -7.
`CC(C)Cc1nc2ccccc2n1CCc1ccccc1` gave Mot1-301 SUMO 5, KCNQ1 pot inactive, AI-2 QS modul 14, KCNQ1 block inactive, Cl transport mod -1.8 and hERG rescue -14.
For O=C(CN1CCN(c2nc(-c3ccccc3)cs2)CC1)NNC(=O)c1ccc(Br)cc1 the results were Mot1-301 SUMO 656*, KCNQ1 pot inactive, AI-2 QS modul 21, KCNQ1 block inactive, Cl transport mod 0.13, hERG rescue -3 and Yeast Mot1 SUMO 2.
Screening Cc1noc(C)c1C(=O)N1CCN(c2ccc(OCc3ccccc3)cc2)CC1 returned Mot1-301 SUMO -1, KCNQ1 pot inactive, AI-2 QS modul 11, KCNQ1 block inactive, Cl transport mod -0.07 and hERG rescue -7.
Screening CC(Cc1ccc(O)c(O)c1)C(C)Cc1ccc(O)c(O)c1 (stereo not given) returned Mot1-301 SUMO 553*, KCNQ1 pot inactive, AI-2 QS modul 2, KCNQ1 block inactive, hERG rescue -36 and Yeast Mot1 SUMO 0.
For O=C(NCc1ccccc1)C(c1cccnc1)N(C(=O)c1csnn1)c1ccccc1 (stereo not given) the results were Mot1-301 SUMO -26, KCNQ1 pot inactive, AI-2 QS modul 11, KCNQ1 block inactive and hERG rescue -4.
For COc1ccc(-c2csc3ncnc(N4CCN(S(=O)(=O)c5ccc(Cl)s5)CC4)c23)cc1 the results were Mot1-301 SUMO -5, KCNQ1 pot inactive, AI-2 QS modul 17, KCNQ1 block inactive and hERG rescue -14.
For CC(C)CC(c1nnnn1C1CCCCC1)N1CCN(C(=O)c2ccco2)CC1 (stereo not given) the results were Mot1-301 SUMO 706*, KCNQ1 pot inactive, AI-2 QS modul 9, KCNQ1 block inactive, hERG rescue -3 and Yeast Mot1 SUMO 0.
`CC(C)(CNC(=O)c1cccs1)CNC(=O)c1cccs1` gave Mot1-301 SUMO 667*, KCNQ1 pot inactive, AI-2 QS modul 2, KCNQ1 block inactive, Cl transport mod 0.005, hERG rescue -1 and Yeast Mot1 SUMO 0.
